Experiment [1] relates to Mus musculus. Briefly: Maximum tolerated (nonfatal) intraperitoneal dose tested in mice infected with Trypanosoma brucei.
Experiment [2] relates to Trypanosoma brucei. The experiment can be described thus: Minimum concentration producing complete lysis of all trypanosomes within 30 min at 37 degrees C in vitro in the presence of bovine serum albumin. Format: functional, organism-based. In outline:
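Trypanolysis of T. brucei EATRO 110 bloodstream forms (1.5-2 × 10^7/mL, 1:1 phosphate-buffered saline-glucose/MEM) with 0.3% bovine serum albumin added to the suspending medium, 37 °C. Compound was added at 5–1000 μM final with Me2SO ≤1% v/v. Turbidity was read at 750 nm and lysis checked microscopically at 5, 10 and 30 min. MLC is the lowest concentration giving complete lysis within 30 min.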

In experiment [3] the test system is Trypanosoma brucei. Briefly: Minimum concentration producing complete lysis of all trypanosomes within 30 min at 37 degrees C in vitro. The class given is functional. In outline:
(§1)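 T. brucei EATRO 110 bloodstream forms from infected rat or mouse blood, 1.5-2 × 10^7/mL in 1:1 phosphate-buffered saline-glucose and MEM, held on ice and used within 8 h. At 37 °C, turbidity was followed at 750 nm. Compound was added at 5–1000 μM final, with Me2SO ≤1% v/v. Phase microscopy scored lysis at 5, 10 and 30 min. MLC is the lowest concentration lysing all within 30 min. Near-MLC concentrations were repeated on 2–3 harvests.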

The test system of experiment [4] is Mus musculus. Briefly: Maximum tolerated (nonfatal) intraperitoneal dose tested in mice infected with Trypanosoma brucei. The class given is functional. In outline: (§2)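 Female Swiss-Webster mice (20-25 g) infected ip with 5×10^4 T. brucei EATRO 110 in freshly drawn infected mouse blood diluted with minimum essential medium. Groups of five mice received compound ip 4-6 h post-infection, as a milled suspension in saline with 0.25% methylcellulose or as a saline solution. A dose was scored toxic if mean survival was <90% of untreated controls or deaths occurred within 72 h; the compound was then retested at a lower dose.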

For experiment [5], the system named is Mus musculus. The experiment can be described thus: Maximum tolerated (nonfatal) intraperitoneal dose tested in mice infected with Trypanosoma brucei. Format: functional. In outline: as §2
In experiment [6] the test system is Trypanosoma brucei. The experiment can be described thus: Minimum concentration producing complete lysis of all trypanosomes within 30 min at 37 degrees C in vitro; IA is Inactive at 5 uM. Format: functional, organism-based. In outline: as §1

Activity calls are given as the source filed them. The rule behind the calls is not given here.

As to `CCCCNc1sc2c(C)c(O)c3ccccc3c2[n+]1CCCC.[Cl-]`, the Max dose in experiment [1] is 400 mg/kg. In addition, in experiment [2], the Concentration was determined as 100 µM. The compound further yielded a Min lytic concentration in experiment [3] of 10 µM.
With `CCNc1sc2c(C)c(O)c3ccccc3c2[n+]1CC.[Cl-]`, in experiment [1], the Max dose was 200 mg/kg. Besides, the Concentration in experiment [2] was determined as 200 µM. In experiment [3], the Min lytic concentration is 50 µM.
The compound `C=CCNc1nc2c(s1)c(C)c(O)c1ccccc12.Cl` yielded a Max dose in experiment [1] of 200 mg/kg. Moreover, the Min lytic concentration in experiment [3] was 20 µM.
Take `C=CCNc1sc2c(C)c(O)c3ccccc3c2[n+]1CC=C.[Cl-]`: in experiment [1], the Max dose amounted to 400 mg/kg. In experiment [3], this compound returned a Min lytic concentration of 20 µM.
With `Cl.Nc1nc2c(cc(O)c3ccccc32)s1`, the Max dose in experiment [4] amounted to 100 mg/kg. Further, the Min lytic concentration in experiment [3] is greater than 500 µM.
For the compound `COc1ccc(Nc2nc3c(s2)c(C)c(O)c2ccccc23)cc1.Cl`, the Max dose in experiment [5] was determined as 400 mg/kg. Besides, the Min lytic concentration in experiment [3] stood at 10 µM.
`CC(=O)c1cccc(Nc2sc3c(C)c(O)c4ccccc4c3[n+]2C)c1`: the Max dose in experiment [1] was found to be 200 mg/kg. The Min lytic concentration result in experiment [6] was “inactive”.
As for `Cc1c(O)c2ccccc2c2c1sc1[n+]2CCCN1.[Cl-]`, in experiment [1], the Max dose came out at 200 mg/kg. In experiment [3], this compound had a Min lytic concentration greater than 100 µM.
For the compound `Cc1c(O)c2ccccc2c2c1sc(NCCCN(CCO)CCO)[n+]2C.[Cl-]`, in experiment [1], the Max dose was 50 mg/kg. Further, in experiment [2], the Concentration turned out to be 200 µM. This compound returned a Min lytic concentration in experiment [3] of 100 µM.
`Cc1c(O)c2ccccc2c2c1sc(NCCO)[n+]2C.[Cl-]`: the Max dose in experiment [1] came to 100 mg/kg. The same compound came in with a Min lytic concentration in experiment [3] of 100 µM.
`Cc1c(O)c2ccccc2c2c1sc(NCCc1ccccc1)[n+]2C.[Cl-]` had a Max dose in experiment [1] of 400 mg/kg. The compound further registered a Min lytic concentration in experiment [3] of 10 µM.
The like results for `Cc1c(O)c2ccccc2c2nc(Nc3ccccc3)sc12.Cl` were, in that order, 200 mg/kg and 20 µM.
For `Cc1c(O)c2ccccc2c2c1sc(NCC(C)C)[n+]2CC(C)C.[Cl-]`, in that order: 200 mg/kg and 10 µM.
For the compound `CNc1nc2c(s1)c(C)c(O)c1ccccc12.Cl`, in experiment [5], the Max dose stood at 100 mg/kg. Besides, the Min lytic concentration in experiment [3] came to 30 µM.
Turning to `CCCCNc1sc2c(C)c(O)c3ccccc3c2[n+]1C.[Cl-]`, in experiment [1], the Max dose worked out at 200 mg/kg. Also, in experiment [3], the Min lytic concentration came out at 10 µM.
Consider `Cc1c(O)c2ccccc2c2nc(N)sc12.Cl`, for which, in experiment [5], the Max dose is 50 mg/kg. The compound also registered a Min lytic concentration in experiment [3] of 100 µM.
As for `CCCCCCNc1sc2c(C)c(O)c3ccccc3c2[n+]1CCCCCC.[Cl-]`, the Max dose in experiment [1] stood at 200 mg/kg. This compound showed a Min lytic concentration in experiment [3] greater than 10 µM.
For `CNc1sc2c(C)c(O)c3ccccc3c2[n+]1C.[Cl-]`, in that order: 50 mg/kg and 100 µM.
For `COCCNc1sc2c(C)c(O)c3ccccc3c2[n+]1C.[Cl-]`, in that order: 50 mg/kg and 50 µM.
Turning to `Cc1c(O)c2ccccc2c2c1sc(NCCCN1CCN(C)CC1)[n+]2C.Cl.[Cl-]`, in experiment [1], the Max dose was 100 mg/kg. Moreover, the Concentration in experiment [2] was determined as 100 µM. In addition, in experiment [3], the Min lytic concentration amounted to 100 µM.
The compound `CCCCCCCCNc1sc2c(C)c(O)c3ccccc3c2[n+]1C.[Cl-]` showed a Max dose in experiment [1] of 200 mg/kg. Further, the Min lytic concentration in experiment [3] turned out to be 10 µM.
For `Cc1c(O)c2ccccc2c2c1sc(Nc1ccccc1)[n+]2C.[Cl-]`, in that order: 200 mg/kg and 10 µM.
For `CCCNc1sc2c(C)c(O)c3ccccc3c2[n+]1CCC.[Cl-]`, in that order: 400 mg/kg and 30 µM.
The like results for `Cc1c(O)c2ccccc2c2c1sc1[n+]2CCN1.[Cl-]` were, in that order, 200 mg/kg and 30 µM.
As to `Cc1c(O)c2ccccc2c2c1sc(Nc1ccccc1)[n+]2CCO.[Cl-]`, in experiment [1], the Max dose amounted to 400 mg/kg. In experiment [3], this compound returned a Min lytic concentration greater than 5 µM.
`Cc1c(O)c2ccccc2c2c1sc(NC1CCCCC1)[n+]2CCO.[Cl-]` returned a Max dose in experiment [1] of 400 mg/kg. The compound also yielded a Min lytic concentration in experiment [3] of 20 µM.
In experiment [3], `Nc1nc(N)nc(Nc2ccc([As]3SCC(CO)S3)cc2)n1` (configuration not stated) [MELARSOPROL] had a Min lytic concentration of 100 µM.

The record behind these values is ChEMBL document CHEMBL1122070, “Potential antitrypanosomal agents. 1,N2-Disubstituted 2-amino-5-hydroxy-4-methylnaphtho[1,2-d]thiazolium salts and related compounds” (1982).
